Measured values reported in ChEMBL document CHEMBL1145495, “Polyamine effects on antibiotic susceptibility in bacteria” (2007).
≈ marks a conversion by molar mass, not a printed value. Calls of active or inactive are those of the source. The calls are words filed in the database; no cut-off is given here.

Key:
Staphylococcus aureus [1] = assay: Antibacterial activity against Staphylococcus aureus N315 at upto 16 mM after 14 to 16 hrs by broth dilution method; assay type: functional, organism-based
Escherichia coli [2] = assay: Antibacterial activity against Escherichia coli K12 at upto 16 mM after 14 to 16 hrs by broth dilution method; assay type: functional, organism-based
Salmonella typhimurium [3] = assay: Antibacterial activity against Salmonella enterica serovar Typhimurium LT2 at upto 16 mM after 14 to 16 hrs by broth dilution method; assay type: functional, organism-based; settings: Salmonella enterica subsp. enterica serovar Typhimurium
Staphylococcus aureus [4] = assay: Antibacterial activity against Staphylococcus aureus ATCC 3556 at upto 16 mM after 14 to 16 hrs by broth dilution method; assay type: functional, organism-based
Escherichia coli [5] = assay: Antibacterial activity against Escherichia coli K10 at upto 16 mM after 14 to 16 hrs by broth dilution method; assay type: functional, organism-based
Escherichia coli [6] = assay: Antibacterial activity against Escherichia coli C921-61 at upto 16 mM after 14 to 16 hrs by broth dilution method; assay type: functional, organism-based
Staphylococcus aureus [7] = assay: Antibacterial activity against Staphylococcus aureus Mu50 at upto 16 mM after 14 to 16 hrs by broth dilution method; assay type: functional, organism-based
Pseudomonas aeruginosa [8] = assay: Antibacterial activity against Pseudomonas aeruginosa T2095 after 14 to 16 hrs by broth dilution method; assay type: functional
Escherichia coli [9] = assay: Antibacterial activity against Escherichia coli N818 delta acrA mutant assessed as inhibition of AcrAB efflux pump after 14 to 16 hrs by broth dilution method; assay type: functional
How it was run: (§1)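 CLSI broth dilution in cation-adjusted Mueller-Hinton broth with serial twofold dilutions, with or without spermine or spermidine added. Overnight cultures were diluted in saline to OD600 0.1–0.12, and about 10^5 CFU were inoculated. Incubation was 14–16 h at 37°C. MIC was confirmed in three independent experiments. E. coli acrA mutants were tested with 1 mM spermine; P. aeruginosa isolates with 1 mM spermine or 20 mM spermidine.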

Escherichia coli [10] = assay: Antibacterial activity against Escherichia coli W4573 assessed as inhibition of AcrAB efflux pump after 14 to 16 hrs by broth dilution method; assay type: functional
Pseudomonas aeruginosa [11] = assay: Antibacterial activity against Pseudomonas aeruginosa M37310 after 14 to 16 hrs by broth dilution method; assay type: functional
Pseudomonas aeruginosa [12] = assay: Antibacterial activity against streptomycin-resistant Pseudomonas aeruginosa DK100 after 14 to 16 hrs by broth dilution method; assay type: functional; how it was run: as §1
Pseudomonas aeruginosa [13] = assay: Antibacterial activity against Pseudomonas aeruginosa PAO1 assessed as inhibition of bacterial population at 64 ug/ml after 48 hrs; assay type: functional, organism-based
How it was run: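 Population analysis: overnight 37°C cultures adjusted to 1 x 10^8 to 5 x 10^8 CFU/ml, diluted, 100 µl spread on LB plates with twofold serial dilutions of antibiotic with or without 1 mM spermine, plus LB alone; colonies counted after 48 h at 37°C; triplicate experiments.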

Staphylococcus aureus [14] = assay: Antibacterial activity against Staphylococcus aureus ATCC 3556 after 14 to 16 hrs by broth dilution method; assay type: functional
Escherichia coli [15] = assay: Antibacterial activity against Escherichia coli C921-61 after 14 to 16 hrs by broth dilution method; assay type: functional
Pseudomonas aeruginosa [16] = assay: Antibacterial activity against streptomycin and gentamycin-resistant Pseudomonas aeruginosa DK101 containing oprD mutant after 14 to 16 hrs by broth dilution method; assay type: functional; how it was run: as §1
Pseudomonas aeruginosa [17] = assay: Antibacterial activity against Pseudomonas aeruginosa T5177 after 14 to 16 hrs by broth dilution method; assay type: functional; how it was run: as §1
Pseudomonas aeruginosa [18] = assay: Antibacterial activity against Pseudomonas aeruginosa M38100B after 14 to 16 hrs by broth dilution method; assay type: functional
Escherichia coli [19] = assay: Antibacterial activity against Escherichia coli K10 after 14 to 16 hrs by broth dilution method; assay type: functional
Pseudomonas aeruginosa [20] = assay: Antibacterial activity against Pseudomonas aeruginosa H4563 after 14 to 16 hrs by broth dilution method; assay type: functional
Escherichia coli [21] = assay: Antibacterial activity against Escherichia coli N43 acrA mutant assessed as inhibition of AcrAB efflux pump after 14 to 16 hrs by broth dilution method; assay type: functional; how it was run: as §1
Escherichia coli [22] = assay: Antibacterial activity against Escherichia coli K12 after 14 to 16 hrs by broth dilution method; assay type: functional
Pseudomonas aeruginosa [23] = assay: Antibacterial activity against Pseudomonas aeruginosa M22152 after 14 to 16 hrs by broth dilution method; assay type: functional; how it was run: as §1
Pseudomonas aeruginosa [24] = assay: Antibacterial activity against Pseudomonas aeruginosa DK101 containing pAU48 expressing oprD after 14 to 16 hrs by broth dilution method; assay type: functional
Pseudomonas aeruginosa [25] = assay: Antibacterial activity against Pseudomonas aeruginosa M38100A after 14 to 16 hrs by broth dilution method; assay type: functional
Staphylococcus aureus [26] = assay: Antibacterial activity against Staphylococcus aureus Mu50 after 14 to 16 hrs by broth dilution method; assay type: functional
Staphylococcus aureus [27] = assay: Antibacterial activity against Staphylococcus aureus N315 after 14 to 16 hrs by broth dilution method; assay type: functional; how it was run: as §1
Pseudomonas aeruginosa [28] = assay: Antibacterial activity against Pseudomonas aeruginosa T15464 after 14 to 16 hrs by broth dilution method; assay type: functional; how it was run: as §1
Pseudomonas aeruginosa [29] = assay: Antibacterial activity against Pseudomonas aeruginosa PAO1 after 14 to 16 hrs by broth dilution method; assay type: functional
Salmonella typhimurium [30] = assay: Antibacterial activity against Salmonella enterica serovar Typhimurium LT2 after 14 to 16 hrs by broth dilution method; assay type: functional, Salmonella enterica subsp. enterica serovar Typhimurium
Pseudomonas aeruginosa [31] = assay: Antibacterial activity against Pseudomonas aeruginosa F4980 after 14 to 16 hrs by broth dilution method; assay type: functional; how it was run: as §1
Pseudomonas aeruginosa [32] = assay: Antibacterial activity against Pseudomonas aeruginosa F66336 after 14 to 16 hrs by broth dilution method; assay type: functional
Pseudomonas aeruginosa [33] = assay: Antibacterial activity against Pseudomonas aeruginosa T6268 after 14 to 16 hrs by broth dilution method; assay type: functional
Staphylococcus aureus [34] = assay: Antibacterial activity against Staphylococcus aureus Mu50 at 20 ug/ml after 12 hrs by time kill assay; assay type: functional, organism-based
How it was run: (§2)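 Time-kill: overnight MH broth cultures were diluted in saline to OD600 0.08–0.12, and 1 x 10^5 to 5 x 10^5 CFU went into 1 ml MH broth with or without antibiotic and/or 1 mM spermine. Static incubation at 37°C. Timed 100 µl aliquots were plated on LB neat or after 10-fold dilutions, and colonies counted after 18–24 h at 37°C.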

Staphylococcus aureus [35] = assay: Antibacterial activity against Staphylococcus aureus Mu50 assessed as inhibition of bacterial population at greater than 512 ug/ml after 48 hrs; assay type: functional, organism-based
Staphylococcus aureus [36] = assay: Antibacterial activity against Staphylococcus aureus N315 at 20 ug/ml after 12 hrs by time kill assay; assay type: functional, organism-based; how it was run: as §2
Staphylococcus aureus [37] = assay: Antibacterial activity against Staphylococcus aureus Mu50 assessed as inhibition of bacterial population at 128 ug/ml after 48 hrs; assay type: functional, organism-based

SMILES: NCCCCNCCCN
- Activity (Staphylococcus aureus [1]): inactive
- Activity (Escherichia coli [2]): inactive
- Activity (Salmonella typhimurium [3]): inactive
- Activity (Staphylococcus aureus [4]): inactive
- Activity (Escherichia coli [5]): inactive
- Activity (Escherichia coli [6]): inactive
- Activity (Staphylococcus aureus [7]): inactive

SMILES: CC1(C)S[C@@H]2[C@H](NC(=O)C(C(=O)O)c3ccccc3)C(=O)N2[C@H]1C(=O)O (stereo partly drawn) [CARBENICILLIN]
- MIC (Pseudomonas aeruginosa [8]): 256 µg/mL (≈ 677 µM)
- MIC (Escherichia coli [9]): 2 µg/mL (≈ 5.29 µM)
- MIC (Escherichia coli [10]): 16 µg/mL (≈ 42.3 µM)
- MIC (Pseudomonas aeruginosa [11]): 1020 µg/mL (≈ 2710 µM)
- MIC (Pseudomonas aeruginosa [12]): 64 µg/mL (≈ 169 µM)
- Activity (Pseudomonas aeruginosa [13]): Active
- MIC (Staphylococcus aureus [14]): 1 µg/mL (≈ 2.64 µM)
- MIC (Escherichia coli [15]): 16 µg/mL (≈ 42.3 µM)
- MIC (Pseudomonas aeruginosa [16]): 64 µg/mL (≈ 169 µM)
- MIC (Pseudomonas aeruginosa [17]): > 1020 µg/mL
- MIC (Pseudomonas aeruginosa [18]): 1020 µg/mL (≈ 2710 µM)
- MIC (Escherichia coli [19]): 32 µg/mL (≈ 84.6 µM)
- MIC (Pseudomonas aeruginosa [20]): > 1020 µg/mL
- MIC (Escherichia coli [21]): 4 µg/mL (≈ 10.6 µM)
- MIC (Escherichia coli [22]): 16 µg/mL (≈ 42.3 µM)
- MIC (Pseudomonas aeruginosa [23]): > 1020 µg/mL
- MIC (Pseudomonas aeruginosa [24]): 64 µg/mL (≈ 169 µM)
- MIC (Pseudomonas aeruginosa [25]): 16 µg/mL (≈ 42.3 µM)
- MIC (Staphylococcus aureus [26]): ≥ 512 µg/mL
- MIC (Staphylococcus aureus [27]): 32 µg/mL (≈ 84.6 µM)
- MIC (Pseudomonas aeruginosa [28]): > 1020 µg/mL
- MIC (Pseudomonas aeruginosa [29]): 64 µg/mL (≈ 169 µM)
- MIC (Salmonella typhimurium [30]): 8 µg/mL (≈ 21.1 µM)
- MIC (Pseudomonas aeruginosa [31]): 256 µg/mL (≈ 677 µM)
- MIC (Pseudomonas aeruginosa [32]): 256 µg/mL (≈ 677 µM)
- MIC (Pseudomonas aeruginosa [33]): 16 µg/mL (≈ 42.3 µM)

SMILES: Cc1onc(-c2ccccc2)c1C(=O)N[C@@H]1C(=O)N2[C@@H]1SC(C)(C)[C@@H]2C(=O)O [OXACILLIN]
- Activity (Staphylococcus aureus [34]): inactive
- Activity (Staphylococcus aureus [35]): Active
- MIC (Staphylococcus aureus [14]): 0.12 µg/mL (≈ 0.299 µM)
- MIC (Escherichia coli [15]): 512 µg/mL (≈ 1280 µM)
- MIC (Escherichia coli [22]): 512 µg/mL (≈ 1280 µM)
- Activity (Staphylococcus aureus [36]): inactive
- MIC (Staphylococcus aureus [26]): 512 µg/mL (≈ 1280 µM)
- MIC (Staphylococcus aureus [27]): 16 µg/mL (≈ 39.9 µM)
- Activity (Staphylococcus aureus [37]): inactive
- MIC (Salmonella typhimurium [30]): 256 µg/mL (≈ 638 µM)
